Measurements: PMC3466594 (Organometallics, 2012)
Converted amounts (≈) assume the structure as drawn. “And” between values parts separate entries of the source, which are not always exact repeats. Identical values can stand only once. Values belong to the compound of their own block, whether it stands above or below them.

How the values were obtained:
[1] = ref [34], cited from earlier work
[2] = Stability in solution by 31P{1H} NMR; format: physicochemical; settings: for half-life in d6-DMSO:D2O mixture: d6-DMSO:D2O (1:1 / 50:50)
[3] = Solubility; format: physicochemical
[4] = tested on: plasmid (pBR322) DNA; assay: Electrophoresis mobility shift assay with plasmid DNA; format: binding; settings: metal/DNA ratios 0.25, 0.5, 1.0; 37 °C, 20 h
In short: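 pBR322 plasmid DNA (20 μg/mL) in 5 mM Tris/HCl, 50 mM NaClO4, pH 7.39 was incubated with test compound at compound:DNA molar ratios of […] for 20 h at 37 °C in the dark. Free DNA and cisplatin-DNA adduct served as controls. Samples were run on 1% agarose in TAE for 1.5 h at 80 V, then stained 30 min with GelRed.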

[5] = tested on: normal T-lymphocytes (peripheral blood mononuclear cells: PBMC); settings: PBMC vs Jurkat; ref [34]; cited from earlier work
[6] = tested on: Jurkat control (CN) cells; settings: 25 μM; ref [33]; cited from earlier work
[7] = tested on: Jurkat-shBak cells (Bax/Bak-deficient Jurkat cells); settings: 25 μM; ref [33]; cited from earlier work

Compound: O=C(N=P12CN3CN(CN(C3)C1)C2)c1ccccn1 [TPA=N-C(O)-2-NC5H4]
time to 50% decomposition in D2O ([1]; D2O): 12 h
half-life in d6-DMSO:D2O (1:1) ([1]; d6-DMSO:D2O (1:1)): 2 days

half-life in D2O ([2]; D2O): 2 days
stability in DMSO solution ([2]; DMSO): over two weeks
half-life in d6-DMSO:D2O mixture [2]: 14 days
Solubility (H2O) [3]: 28 mM (≈ 9940 µg/mL)
solubility in H2O [3]: 10 g/L (≈ 28.2 mM)
Compound: O=C(N=P12CN3CN(CN(C3)C1)C2)c1ccccc1Br [compound 1, TPA=N-C(O)-2BrC6H4]
change in electrophoretic mobility of pBR322 forms (CCC Form I, OC Form II) [4]: does not cause any shift for either form

stability under biological testing conditions ([2]; 24 h): stable
stable in d6-DMSO solution over ([2]; d6-DMSO): over 2 days
half-life in d6-DMSO:D2O mixture [2]: above 4 days
Solubility (H2O) [3]: 1.0 mM and 0.90 mg/mL
Compound: [Pd{C6H4(C(O)N=TPA-kC,N)-2}{C12H6N2(C6H4SO3Na)2}] [compound 5]

Compound: N.N.[Cl][Pt][Cl] [Cisplatin, cisplatin]
times less toxic to PBMC than to Jurkat cell lines [5]: 70 times
death of Jurkat control (CN) cells [6]: around 60%
death of Jurkat-shBak cells [7]: less than 8%
